# Laboratory results from ChEMBL document CHEMBL4513216, “Probing the Open Global Health Chemical Diversity Library for Multistage-Active Starting Points for Next-Generation Antimalarials” (ACS Infect Dis, 2020).
# Test: Toxicity liver stage against HepG2, at 10uM
# Assay type: cell-based
# Parameters: test concentration 10 uM, cell line HepG2-A16-CD81EGFP
# Conditions: human, HepG2-A16-CD81EGFP cells; read-out: INHIBITION
# In short: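 Uninfected HepG2-A16-CD81EGFP cells, 3 × 10^3 per well, 1536-well, plated on prespotted compound at 10 μM final, parasite-free screening media added to match infected plates; puromycin 10 μM positive, DMSO 0.5% negative; run in parallel with 48 h PbLuc assay at 37 °C, 5% CO2; viability by CellTiter-Glo luminescence, normalized to controls.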
row,Compound,cytotoxicity at 10 µM
1,CC(C)[C@H](NC(=O)N1CCC(Cc2ccccc2)CC1)C(=O)O,-7.44%
2,O=C(NC[C@H]1OC[C@@H](NC2CCC(F)(F)CC2)[C@@H]1O)N1CCOCC1,-0.0603%
3,CNC(=O)[C@@H]1[C@@H](c2ccccc2)CN2CCN(Cc3cc(C)no3)C[C@H]12,5.94%
4,Cc1cc(C)n2c(CCCNS(=O)(=O)c3cccs3)nnc2n1,1.57%
5,COCC(=O)NCc1nn(CCN2CCCC2)c(=O)c2ccccc12,-18.9%
6,O=C(NC[C@H]1OC[C@@H]2CCN(c3ncccn3)C[C@@H]21)c1ccnnc1,7.37%
7,CCOCC1CN(Cc2cc(C)on2)Cc2cn(C)nc21 (stereo unspecified),13.6%
8,O=C(NCc1cccnc1)C1=NOC2(CCN(C3CCOCC3)C2)C1 (stereo unspecified),-1.63%
9,O=C(c1ccccc1)N1CC[C@H]2C[C@H](c3nccs3)O[C@@H]2C1,8.39%
10,CS(=O)(=O)NC[C@]12COC[C@H]1CN(C(=O)c1ccccc1)C2,1.44%
11,O=C(Nc1ccccc1)c1n[nH]c(-n2cnnc2)n1,9.37%
12,Cc1nn(C)c(C)c1CNC(=O)c1cc(NC(=O)C2CC2)n(C)n1,5.31%
13,CCOCc1cccc(S(=O)(=O)Nc2ncc(C)s2)c1,6.38%
14,CCCNC(=O)C(C)n1nc(-c2ccc(C)o2)cc(N)c1=O (stereo unspecified),-1.15%
15,CSc1nnc(CNC(=O)Nc2ccccc2F)n1C,4.09%
16,O=C(NCC1CCCO1)c1cc(-c2cccnc2)c2cnccc2n1 (stereo unspecified),15.2%
17,NC(=O)c1ccc(C2CN(Cc3ccc(F)cc3)CCO2)nc1 (stereo unspecified),18.6%
18,CC[C@H](Cn1ncc2ccccc2c1=O)NC(=O)c1ccccn1,-4.27%
19,O=C(C1CC1)N1C[C@H]2CCCN(S(=O)(=O)c3ccc(Cl)s3)[C@H]2C1,8.26%
20,CCCN1C[C@H](NC(=O)c2cccs2)[C@@H](c2ccc(OC)cc2)C1,-9.96%
21,O=C(c1cccnc1)N1CCOC(c2ccc(-c3cncnc3)cn2)C1 (stereo unspecified),-16%
22,Cc1nc(NC2CCCC2)cc(C2CCN2C(=O)c2ccccc2)n1 (stereo unspecified),-6.31%

row,Compound,cytotoxicity at 10 µM
1,Cc1ccc(S(=O)(=O)NC(CO)CC(C)C)cc1N(C)C (stereo unspecified),-0.996%
2,CC(=O)c1cccc(OCC(=O)N(CC(C)C)C2CCN(C)CC2)c1,-17.6%
3,CN(C)C(=O)CCC[S+]([O-])Cc1ccc(F)c(F)c1 (stereo unspecified),12.2%
4,CC(C)(NS(C)(=O)=O)C(=O)NCCc1csc2ccccc12,0.694%
5,CC(C)CC(=O)N1Cc2ccccc2CC1C(=O)Nc1nccs1 (stereo unspecified),-135%
6,Cn1c(CN2CCCC(N3CCNC3=O)C2)cc(=O)n(C)c1=O (stereo unspecified),-5.6%
7,CC(NCCc1nccn1Cc1ccccc1)c1cccs1 (stereo unspecified),3.68%
8,CCCC(C#N)NC(=O)CCCOc1cccc(F)c1 (stereo unspecified),-44.1%
9,C1CCC(CNC2CCCN(Cc3noc(C4CC4)n3)C2)CC1 (stereo unspecified),-4.15%
10,CCOc1cc(CN(C)CCCO)ccc1OC(F)F,-14.1%
11,CCn1cnnc1C1CCN(C(=O)c2ccnc(N(C)C)c2)CC1,8.2%
12,O=C(CC1CN(Cc2ccccc2)CCO1)Nc1ccsc1 (stereo unspecified),-16.4%
13,CC(C)NC(=O)CCNC(=O)c1cc(F)ccc1NS(C)(=O)=O,-4.24%
14,CCN(C(=O)NCCc1ccccc1Cl)C(C)CS(C)(=O)=O (stereo unspecified),8.83%
15,COc1cc(F)c(S(=O)(=O)N2c3ncccc3NC(=O)C2C)cc1OC (stereo unspecified),-1.92%
16,Cc1cccc(OCC(=O)N(Cc2ccncc2)C2CC2)c1,-40.4%
17,NC(=O)NC(CC(=O)NCCc1cccc(F)c1)c1cccs1 (stereo unspecified),1.55%
18,COCc1cccc(NC(C)C(=O)N(C)Cc2ccccc2)c1 (stereo unspecified),-0.42%
19,NC(=O)C1CCN(Cn2nc(-c3ccccc3)oc2=O)CC1,-16.8%
20,Cc1n[nH]cc1CNc1ccc2c(c1)N(C(=O)OC(C)(C)C)CCC2,-1.97%
21,CC1CCN(CCNC(=O)c2cncnc2C(C)C)CC1,-12%
22,O=C(Cc1ccccc1)N1CCC2(CC1)CC(Nc1cnccn1)CO2 (stereo unspecified),5.1%

row,Compound,cytotoxicity at 10 µM
1,CS(=O)(=O)N1C[C@@H]2CCN(C(=O)c3cscn3)[C@@H]2C1,9.79%
2,O=C(NCC1Cn2nnc(-c3ccncc3)c2CO1)c1ccc[nH]1 (stereo unspecified),1.6%
3,CC(C)NC(=O)N1CC[C@@H]2CN(Cc3ccccc3)S(=O)(=O)[C@@H]2CC1,9.62%
4,O=C(c1ccncc1)N1CCCn2c(CN3CCCCC3)nnc2C1,-5.77%
5,O=C(c1ccnnc1)N1C[C@@H](OCC2CCOCC2)[C@H]2OCCC[C@H]21,-4.66%
6,CC(C)[C@@H]1CN(C(=O)NCc2ccco2)C[C@H]1N(C)C,12.7%
7,CCC[C@H]1CN(C2CCOCC2)C[C@@H]1NC(=O)CCCn1ccnc1,8.06%
8,COc1ccc(C(=O)N2C[C@@H](O)[C@H](NCc3ncccc3C)C2)cc1,0.225%
9,O=C(NCC1CCCCO1)c1cc(Cn2cnc3ccccc32)[nH]n1 (stereo unspecified),-11.3%
10,CC(C)S(=O)(=O)N1CCCC(c2nnc(Cn3ccnc3)n2C)C1 (stereo unspecified),-2.83%
11,COc1ccccc1OC1CN(C(=O)C(c2ccccc2F)N(C)C)C1 (stereo unspecified),3.91%
12,CCc1cc(C(=O)NCC2CCN(Cc3cccc(C#N)c3)C2)on1 (stereo unspecified),4.98%
13,CCC(Nc1ncccn1)c1cccnc1 (stereo unspecified),5.84%
14,O=C(CCc1nc(Cl)n[nH]1)N1C[C@H](CO)C[C@H](CN2CCCC2)C1,0.77%
15,COc1cccc([C@H]2CN(C(=O)c3noc4c3CCCC4)C[C@@H]2N)c1,2.57%
16,Cc1cc(C)n(C2CN(C(=O)Cn3c(=O)c(C)nc4ccccc43)C2)n1,-7.59%
17,COCCC1(C(=O)O)CCCN(CCc2ccccc2)C1 (stereo unspecified),10.6%
18,CCn1cnc(NC(=O)N2CCC(c3ccc(F)cc3)C2)n1 (stereo unspecified),4.17%
19,Cc1nc(CNc2nc(-c3ccco3)nc3c2CCNCC3)n[nH]1,-9.08%
20,C[C@@H]1CN(C(=O)C2(Cn3cccn3)CC2)CC[C@@]1(O)C1CCOCC1,3.48%
21,CCC(C)N(Cc1cccnc1)Cc1ccccc1Cn1cccn1 (stereo unspecified),-43%
22,Cc1ccc(C(C(=O)NCc2cc(C)[nH]n2)N(C)C)cc1 (stereo unspecified),-0.671%

row,Compound,cytotoxicity at 10 µM
1,CCCNS(=O)(=O)c1ccc(C(=O)NC(CC)c2cnn(C)c2)cc1 (stereo unspecified),6.1%
2,CCc1cc(N[C@H]2CCC[C@H]2O)n2nccc2n1,-4%
3,Cn1cc2ncn(CCNc3cccnc3)c(=O)c2n1,2.52%
4,COc1ccc(C(=O)N2C[C@@H](CN3CCOCC3)[C@@H](CO)C2)c(C)c1,-13.8%
5,O=C(O)[C@@H]1CN(C(=O)c2ccc3[nH]nnc3c2)C[C@H]1c1cccc(F)c1,-8.66%
6,O=C(c1ccc(F)c(F)c1)N1CCCC(Nc2ccc(F)cc2)C1 (stereo unspecified),-12.1%
7,O=S(=O)(N1CCCC1)N1CCCCC1CCc1ccccc1 (stereo unspecified),-5.65%
8,COc1cccc(N2CCN(C(=O)[C@H](O)C3CCCCC3)CC2=O)c1,-14.1%
9,Cc1nccnc1N1CCC2(CCCN(C3CCOCC3)C2=O)C1 (stereo unspecified),-8.8%
10,O=C(c1ccc(N2CCOCC2)nc1)N1CCCC(n2cccn2)C1 (stereo unspecified),-11.2%
11,Cc1cnn(C2CCCN(C(=O)Cc3ccc4c(c3)CCO4)C2)c1 (stereo unspecified),-5.83%
12,CC(C)CS(=O)(=O)CC(=O)NC(C)c1nnc2n1CCC2 (stereo unspecified),-19.1%
13,CC(C)(C)c1ncc(CNCC2CCCN2c2cccnn2)s1 (stereo unspecified),-3.33%
14,OCC1CCCN1c1cc(NCc2cccs2)ncn1 (stereo unspecified),-5.62%
15,Cn1ccc(CN2CCC(CN3CCOCC3)CC2)cc1=O,-11%
16,Cc1cccc(C(=O)N2CCCN(Cc3cnn(C)c3)CC2)n1,-10.5%
17,COc1cccc(-n2c(C)cc(C(=O)NS(C)(=O)=O)c2C)c1,-6%
18,c1cnc(Nc2cncc(C3CCCN3)n2)cn1 (stereo unspecified),-8.69%
19,Cc1cccc(CN2CCCCC2c2n[nH]cc2-c2cc(C)no2)c1 (stereo unspecified),6.5%
20,Cc1cc(C[C@@H]2COC[C@H]2NCc2ccc(C(F)(F)F)cc2)on1,-18.7%
21,CN1CCN(C[C@H]2OC[C@@H]3CCN(C(=O)c4cnccn4)C[C@@H]32)CC1,12%
22,Fc1cnc(N2CC[C@@H]3O[C@@H](COCc4cccnc4)CC[C@@H]32)nc1,10.1%

row,Compound,cytotoxicity at 10 µM
1,COc1c(CNCc2nnc3n2CCCCC3)c(C)nn1C,9.03%
2,COCC1CN(C(=O)c2cccn2C)Cc2c1cnn2CC1CC1 (stereo unspecified),8.07%
3,COCC1c2c(cnn2C)CCN1Cc1ccc(C)cc1 (stereo unspecified),45%
4,CN(C)C(=O)c1nn(C)c2c1CN(Cc1ccc(F)cc1)C2,-9.88%
5,Cc1nnc([C@H]2C[C@@H]3CCN(Cc4ccc(C)o4)C[C@H]3O2)[nH]1,-2.1%
6,CCc1ccc(CN2CCc3c(nnn3C)C2COC)cc1 (stereo unspecified),7.28%
7,CNC(=O)c1cc(C2CCCN2)n[nH]1 (stereo unspecified),-11.9%
8,CCc1nccn1-c1cccc(C2CCCN2)n1 (stereo unspecified),-5.77%
9,c1csc(CN2CCCC3(COCCN(Cc4c[nH]nn4)C3)C2)c1 (stereo unspecified),5.1%
10,c1ccc(CN2CC[C@]3(C[C@@H](Oc4ccccn4)CO3)C2)nc1,-1.88%
11,O=C(Cc1ccsc1)N1C[C@@H]2OCCN(CC3CC3)[C@@H]2C1,10.1%
12,CCOCC1CN(S(=O)(=O)CC)Cc2cnn(CC3CC3)c21 (stereo unspecified),9.55%
13,O=c1c2sccc2nc2n1CCN(Cc1ccc(F)c(F)c1)CC2,-26%
14,CN(Cc1ccco1)[C@@H]1CN(Cc2ccc(F)cc2)C[C@@H]2CCCO[C@@H]21,2.91%
15,CC(C)CN1C[C@@H]2C[C@H](C(=O)NC3CCC3)[C@H](C1)O2,2.37%
16,CC(C)CN1C[C@@H]2C[C@H](C(=O)N3CCCC3)[C@H](C1)O2,3.17%
17,O=S(=O)(c1cccnc1)N1C[C@H]2CC[C@@H](C1)N(Cc1ccccn1)C2,-0.807%
18,Cn1cc(CCC(=O)N2C[C@@H]3CC[C@H]2CN(Cc2ccccc2)C3)cn1,-1.97%
